This passage reports inhibition results from ChEMBL document CHEMBL1155459, “On-bead screening of a combinatorial fumaric acid derived peptide library yields antiplasmodial cysteine protease inhibitors with unusual peptide sequences” (J Med Chem, 2009).

The structures appear in SMILES notation. Peptide text beside a SMILES is read from it.

The nature of test [1]: Inhibition of Plasmodium falciparum falcipain-2 after 12 hrs by fluorescence spectroscopy-based on-bead assay. More on the design: concentration or dose not given beside the values. As to conditions: concentration not given here. An outline of the steps:
(§1)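 Library members on resin (PEGA, theoretical loading 0.40 mmol/g; added as DMSO suspension, 0.64 mM final inhibitor) preincubated with enzyme 12 h, then Cbz-Phe-Arg-AMC 40 μM added; AMC release followed by fluorescence (ex 380/em 460 nm). Kinetics compared with inhibitor-free amino-PEGA resin.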

The target of test [2] is Rhodesain (Trypanosoma brucei rhodesiense) (UniProt Q95PM0). The test can be described thus: Inhibition of Trypanosoma brucei rhodesiense rhodesain after 12 hrs by fluorescence spectroscopy-based on-bead assay. As to conditions: concentration not given here. Also noted: concentration or dose not given beside the values. In short, it runs like this: as §1
Sequence of Rhodesain (Trypanosoma brucei rhodesiense) (Q95PM0 1-450): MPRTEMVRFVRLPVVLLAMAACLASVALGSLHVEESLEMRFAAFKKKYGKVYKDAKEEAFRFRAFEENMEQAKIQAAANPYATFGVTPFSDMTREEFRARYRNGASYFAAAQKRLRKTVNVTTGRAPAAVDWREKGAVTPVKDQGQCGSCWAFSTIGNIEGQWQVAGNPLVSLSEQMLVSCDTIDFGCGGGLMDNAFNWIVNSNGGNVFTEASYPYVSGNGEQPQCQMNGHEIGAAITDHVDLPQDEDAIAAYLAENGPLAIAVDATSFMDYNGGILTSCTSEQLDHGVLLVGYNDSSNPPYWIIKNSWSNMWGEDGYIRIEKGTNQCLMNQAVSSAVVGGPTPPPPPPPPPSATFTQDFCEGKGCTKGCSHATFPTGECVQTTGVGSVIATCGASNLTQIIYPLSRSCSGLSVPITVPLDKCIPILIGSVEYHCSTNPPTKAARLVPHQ

With `CC(C)C[C@H](NC(=O)[C@H](Cc1ccccc1)NC(=O)/C=C/C(=O)N[C@@H](C)C(=O)NCC(=O)N[C@@H](Cc1ccccc1)C(=O)O)C(=O)N[C@H](C(=O)N[C@H](C(N)=O)C(C)C)C(C)C` (HELM PEPTIDE1{[C[C@H](NC(=O)/C=C/C(=O)[*:2])C(=O)NCC(=O)N[C@@H](Cc1ccccc1)C(=O)O].F.L.V.V.[am]}$$$$V2.0), the results for the inhibition in test [1] and in test [2] were 36% and 45%, respectively.
For the compound `CC(C)[C@H](NC(=O)[C@H](C)NC(=O)[C@@H](NC(=O)[C@H](Cc1ccccc1)NC(=O)/C=C/C(=O)N[C@@H](C)C(=O)NCC(=O)N[C@@H](Cc1ccccc1)C(=O)O)C1CCCCC1)C(N)=O` (HELM PEPTIDE1{[C[C@H](NC(=O)/C=C/C(=O)[*:2])C(=O)NCC(=O)N[C@@H](Cc1ccccc1)C(=O)O].F.[O=C([C@@H](N[*:1])C1CCCCC1)[*:2]].A.V.[am]}$$$$V2.0), the inhibition – broadly, the percentage by which the read-out fell short of the control – came out at 29% in test [1] and 21% in test [2].
Consider `CC(C)C[C@H](NC(=O)[C@@H](NC(=O)[C@H](Cc1ccccc1)NC(=O)/C=C/C(=O)N[C@@H](C)C(=O)NCC(=O)N[C@@H](Cc1ccccc1)C(=O)O)C1CCCCC1)C(=O)N[C@H](C(N)=O)C(C)C` (HELM PEPTIDE1{[C[C@H](NC(=O)/C=C/C(=O)[*:2])C(=O)NCC(=O)N[C@@H](Cc1ccccc1)C(=O)O].F.[O=C([C@@H](N[*:1])C1CCCCC1)[*:2]].L.V.[am]}$$$$V2.0), for which the results for the inhibition in test [1] and in test [2] were 56% and 49%, respectively.
The matching figures for `CC(C)[C@H](NC(=O)[C@@H](NC(=O)[C@@H](NC(=O)[C@H](Cc1ccccc1)NC(=O)/C=C/C(=O)N[C@@H](C)C(=O)NCC(=O)N[C@@H](Cc1ccccc1)C(=O)O)C1CCCCC1)C(C)C)C(N)=O` (HELM PEPTIDE1{[C[C@H](NC(=O)/C=C/C(=O)[*:2])C(=O)NCC(=O)N[C@@H](Cc1ccccc1)C(=O)O].F.[O=C([C@@H](N[*:1])C1CCCCC1)[*:2]].V.V.[am]}$$$$V2.0): 45% and 49%.
Regarding `CC(C)[C@H](NC(=O)[C@H](C)NC(=O)[C@@H](NC(=O)[C@H](Cc1ccccc1)NC(=O)/C=C/C(=O)N[C@@H](C)C(=O)NCC(=O)N[C@@H](Cc1ccccc1)C(=O)O)c1ccccc1)C(N)=O` (HELM PEPTIDE1{[C[C@H](NC(=O)/C=C/C(=O)[*:2])C(=O)NCC(=O)N[C@@H](Cc1ccccc1)C(=O)O].F.[Phg].A.V.[am]}$$$$V2.0), the inhibition worked out at 34% in test [1] and 47% in test [2].
The matching figures for `CC(C)C[C@H](NC(=O)[C@@H](NC(=O)[C@H](Cc1ccccc1)NC(=O)/C=C/C(=O)N[C@@H](C)C(=O)NCC(=O)N[C@@H](Cc1ccccc1)C(=O)O)c1ccccc1)C(=O)N[C@H](C(N)=O)C(C)C` (HELM PEPTIDE1{[C[C@H](NC(=O)/C=C/C(=O)[*:2])C(=O)NCC(=O)N[C@@H](Cc1ccccc1)C(=O)O].F.[Phg].L.V.[am]}$$$$V2.0): 53% and 68%.
For `CC(C)[C@H](NC(=O)[C@@H](NC(=O)[C@@H](NC(=O)[C@H](Cc1ccccc1)NC(=O)/C=C/C(=O)N[C@@H](C)C(=O)NCC(=O)N[C@@H](Cc1ccccc1)C(=O)O)c1ccccc1)C(C)C)C(N)=O` (HELM PEPTIDE1{[C[C@H](NC(=O)/C=C/C(=O)[*:2])C(=O)NCC(=O)N[C@@H](Cc1ccccc1)C(=O)O].F.[Phg].V.V.[am]}$$$$V2.0), the values for the inhibition in test [1] and in test [2] were 58% and 77%, respectively.
Consider `CC(C)[C@H](NC(=O)[C@H](C)NC(=O)[C@H](Cc1ccccc1)NC(=O)[C@H](CC(N)=O)NC(=O)/C=C/C(=O)N[C@@H](C)C(=O)NCC(=O)N[C@@H](Cc1ccccc1)C(=O)O)C(N)=O` (HELM PEPTIDE1{[C[C@H](NC(=O)/C=C/C(=O)[*:2])C(=O)NCC(=O)N[C@@H](Cc1ccccc1)C(=O)O].N.F.A.V.[am]}$$$$V2.0), for which the values for the inhibition in test [1] and in test [2] were 25% and 47%, respectively.
The matching figures for `CC(C)C[C@H](NC(=O)[C@H](Cc1ccccc1)NC(=O)[C@H](CC(N)=O)NC(=O)/C=C/C(=O)N[C@@H](C)C(=O)NCC(=O)N[C@@H](Cc1ccccc1)C(=O)O)C(=O)N[C@H](C(N)=O)C(C)C` (HELM PEPTIDE1{[C[C@H](NC(=O)/C=C/C(=O)[*:2])C(=O)NCC(=O)N[C@@H](Cc1ccccc1)C(=O)O].N.F.L.V.[am]}$$$$V2.0): 58% and 64%.
As for `CC(C)[C@H](NC(=O)[C@@H](NC(=O)[C@H](Cc1ccccc1)NC(=O)[C@H](CC(N)=O)NC(=O)/C=C/C(=O)N[C@@H](C)C(=O)NCC(=O)N[C@@H](Cc1ccccc1)C(=O)O)C(C)C)C(N)=O` (HELM PEPTIDE1{[C[C@H](NC(=O)/C=C/C(=O)[*:2])C(=O)NCC(=O)N[C@@H](Cc1ccccc1)C(=O)O].N.F.V.V.[am]}$$$$V2.0), the inhibition was 54% in test [1] and 53% in test [2].
The like results for `CC[C@H](C)[C@H](NC(=O)[C@H](CC(N)=O)NC(=O)/C=C/C(=O)N[C@@H](C)C(=O)NCC(=O)N[C@@H](Cc1ccccc1)C(=O)O)C(=O)N[C@@H](C)C(=O)N[C@H](C(N)=O)C(C)C` (HELM PEPTIDE1{[C[C@H](NC(=O)/C=C/C(=O)[*:2])C(=O)NCC(=O)N[C@@H](Cc1ccccc1)C(=O)O].N.I.A.V.[am]}$$$$V2.0) were, in that order, 38% and 17%.
For the compound `CC[C@H](C)[C@H](NC(=O)[C@H](CC(N)=O)NC(=O)/C=C/C(=O)N[C@@H](C)C(=O)NCC(=O)N[C@@H](Cc1ccccc1)C(=O)O)C(=O)N[C@@H](CC(C)C)C(=O)N[C@H](C(N)=O)C(C)C` (HELM PEPTIDE1{[C[C@H](NC(=O)/C=C/C(=O)[*:2])C(=O)NCC(=O)N[C@@H](Cc1ccccc1)C(=O)O].N.I.L.V.[am]}$$$$V2.0), the inhibition in test [1] worked out at 47%; in test [2], 60%.
The like results for `CC[C@H](C)[C@H](NC(=O)[C@H](CC(N)=O)NC(=O)/C=C/C(=O)N[C@@H](C)C(=O)NCC(=O)N[C@@H](Cc1ccccc1)C(=O)O)C(=O)N[C@H](C(=O)N[C@H](C(N)=O)C(C)C)C(C)C` (HELM PEPTIDE1{[C[C@H](NC(=O)/C=C/C(=O)[*:2])C(=O)NCC(=O)N[C@@H](Cc1ccccc1)C(=O)O].N.I.V.V.[am]}$$$$V2.0) were, in that order, 33% and 21%.
On to `CC(C)C[C@H](NC(=O)[C@H](CC(N)=O)NC(=O)/C=C/C(=O)N[C@@H](C)C(=O)NCC(=O)N[C@@H](Cc1ccccc1)C(=O)O)C(=O)N[C@@H](C)C(=O)N[C@H](C(N)=O)C(C)C` (HELM PEPTIDE1{[C[C@H](NC(=O)/C=C/C(=O)[*:2])C(=O)NCC(=O)N[C@@H](Cc1ccccc1)C(=O)O].N.L.A.V.[am]}$$$$V2.0), for which the inhibition was determined as 33% in test [1] and 42% in test [2].
As to `CC(C)C[C@H](NC(=O)[C@H](CC(N)=O)NC(=O)/C=C/C(=O)N[C@@H](C)C(=O)NCC(=O)N[C@@H](Cc1ccccc1)C(=O)O)C(=O)N[C@@H](CC(C)C)C(=O)N[C@H](C(N)=O)C(C)C` (HELM PEPTIDE1{[C[C@H](NC(=O)/C=C/C(=O)[*:2])C(=O)NCC(=O)N[C@@H](Cc1ccccc1)C(=O)O].N.L.L.V.[am]}$$$$V2.0), the figures for the inhibition in test [1] and in test [2] were 57% and 59%, respectively.
The matching figures for `CC(C)C[C@H](NC(=O)[C@H](CC(N)=O)NC(=O)/C=C/C(=O)N[C@@H](C)C(=O)NCC(=O)N[C@@H](Cc1ccccc1)C(=O)O)C(=O)N[C@H](C(=O)N[C@H](C(N)=O)C(C)C)C(C)C` (HELM PEPTIDE1{[C[C@H](NC(=O)/C=C/C(=O)[*:2])C(=O)NCC(=O)N[C@@H](Cc1ccccc1)C(=O)O].N.L.V.V.[am]}$$$$V2.0): 43% and 50%.
For `CC(C)[C@H](NC(=O)[C@H](C)NC(=O)[C@@H](NC(=O)[C@H](CC(N)=O)NC(=O)/C=C/C(=O)N[C@@H](C)C(=O)NCC(=O)N[C@@H](Cc1ccccc1)C(=O)O)C1CCCCC1)C(N)=O` (HELM PEPTIDE1{[C[C@H](NC(=O)/C=C/C(=O)[*:2])C(=O)NCC(=O)N[C@@H](Cc1ccccc1)C(=O)O].N.[O=C([C@@H](N[*:1])C1CCCCC1)[*:2]].A.V.[am]}$$$$V2.0), the inhibition in test [1] worked out at 45%; in test [2], 36%.
The matching figures for `CC(C)C[C@H](NC(=O)[C@@H](NC(=O)[C@H](CC(N)=O)NC(=O)/C=C/C(=O)N[C@@H](C)C(=O)NCC(=O)N[C@@H](Cc1ccccc1)C(=O)O)C1CCCCC1)C(=O)N[C@H](C(N)=O)C(C)C` (HELM PEPTIDE1{[C[C@H](NC(=O)/C=C/C(=O)[*:2])C(=O)NCC(=O)N[C@@H](Cc1ccccc1)C(=O)O].N.[O=C([C@@H](N[*:1])C1CCCCC1)[*:2]].L.V.[am]}$$$$V2.0): 40% and 66%.
The like results for `CC(C)[C@H](NC(=O)[C@@H](NC(=O)[C@@H](NC(=O)[C@H](CC(N)=O)NC(=O)/C=C/C(=O)N[C@@H](C)C(=O)NCC(=O)N[C@@H](Cc1ccccc1)C(=O)O)C1CCCCC1)C(C)C)C(N)=O` (HELM PEPTIDE1{[C[C@H](NC(=O)/C=C/C(=O)[*:2])C(=O)NCC(=O)N[C@@H](Cc1ccccc1)C(=O)O].N.[O=C([C@@H](N[*:1])C1CCCCC1)[*:2]].V.V.[am]}$$$$V2.0) were, in that order, 62% and 50%.
As for `CC(C)[C@H](NC(=O)[C@H](C)NC(=O)[C@@H](NC(=O)[C@H](CC(N)=O)NC(=O)/C=C/C(=O)N[C@@H](C)C(=O)NCC(=O)N[C@@H](Cc1ccccc1)C(=O)O)c1ccccc1)C(N)=O` (HELM PEPTIDE1{[C[C@H](NC(=O)/C=C/C(=O)[*:2])C(=O)NCC(=O)N[C@@H](Cc1ccccc1)C(=O)O].N.[Phg].A.V.[am]}$$$$V2.0), the inhibition turned out to be 35% in test [1] and 44% in test [2].
On to `CC(C)C[C@H](NC(=O)[C@@H](NC(=O)[C@H](CC(N)=O)NC(=O)/C=C/C(=O)N[C@@H](C)C(=O)NCC(=O)N[C@@H](Cc1ccccc1)C(=O)O)c1ccccc1)C(=O)N[C@H](C(N)=O)C(C)C` (HELM PEPTIDE1{[C[C@H](NC(=O)/C=C/C(=O)[*:2])C(=O)NCC(=O)N[C@@H](Cc1ccccc1)C(=O)O].N.[Phg].L.V.[am]}$$$$V2.0), for which the inhibition in test [1] and in test [2] was 55% in each case.
